Measured values gathered from unrelated publications.
Lines come from different studies, so protocols differ. pIC50: −log10 of the molar value.
AMY1A: Alpha-amylase 1A (AMY1A, Homo sapiens, UniProt P0DUB6)
Ephx2: Bifunctional epoxide hydrolase 2 (Ephx2, Mus musculus, UniProt P34914)
APC: Adenomatous polyposis coli protein (APC, Homo sapiens, UniProt P25054)
EGFR: Epidermal growth factor receptor (EGFR, Homo sapiens, UniProt P00533)

Oc1ccc([C@@H]2c3c(O)cc(O)cc3[C@@H]3c4c(cc(O)cc4[C@H]2[C@@H]2c4cc(O)cc5c4[C@@H](c4cc(O)cc(O)c4[C@H]2c2ccc(O)cc2)[C@H](c2ccc(O)cc2)O5)O[C@H]3c2ccc(O)cc2)cc1
pIC50 (AMY1A; enzyme activity, inhibitor): 4.47

O=C(Nc1ccc(-c2cnc3ccccc3c2)cc1)C1CCN(S(=O)(=O)c2ccccc2Cl)CC1
pIC50 (Ephx2; enzyme activity, inhibitor, fluorescence): 6.93

OC[C@H]1O[C@@H](Oc2cc3c4c(c2)[C@@H]([C@@H]2c5cc(O)cc6c5[C@@H](c5cc(O)cc(O)c5[C@H]2c2ccc(O)cc2)[C@H](c2ccc(O)cc2)O6)[C@H](c2ccc(O)cc2)c2c(O)cc(O)cc2[C@H]4[C@H](c2ccc(O)cc2)O3)[C@H](O)[C@@H](O)[C@@H]1O
pIC50 (AMY1A; enzyme activity, inhibitor): < 4.00

Cc1ccc2c(-c3cc4c(CN5CCN(Cc6ccccn6)CC5)cnc(C)c4o3)cc(=O)oc2c1
pIC50 (Epidermal growth factor receptor (EGFR, Homo sapiens, UniProt P00533, C797S/L858R/T790M); enzyme activity, inhibitor, ADP detection): 8.24

CC(C)C[C@H](NC(=O)[C@H](Cc1ccc2ccccc2c1)NC(=O)[C@H](CCC(=O)O)NC(=O)c1cccc(C(F)(F)F)c1)C(=O)NC1CC1c1ccccc1 (stereo partly drawn)
pIC50 (APC; ligand displacement, FP): 4.97

Cc1c(Cc2ccccc2)c(=O)oc2c(C)c(OCC(=O)NN=Cc3ccccc3)ccc12
pIC50 (EGFR; enzyme activity, inhibitor, ATP luminescence): 6.51

CC(C)C[C@H](NC(=O)[C@H](Cc1ccc2ccccc2c1)NC(=O)[C@H](CCC(=O)O)NC(=O)c1ccccc1)C(=O)NC1CC1c1ccccc1 (stereo partly drawn)
pIC50 (APC; ligand displacement, FP): 4.11

O=C(Nc1ccc(-c2cccc3ncccc23)cc1)C1CCN(S(=O)(=O)c2ccccc2Cl)CC1
pIC50 (Ephx2; enzyme activity, inhibitor, fluorescence): 7.76

C=CC(=O)Nc1cc2c(Nc3ccc(OCc4ccccn4)c(Cl)c3)ncnc2cc1OCCN1CCOCC1
pIC50 (Epidermal growth factor receptor (EGFR, Homo sapiens, UniProt P00533, L858R/T790M); enzyme activity, inhibitor): 8.82

CC(C)C[C@H](NC(=O)[C@H](Cc1ccc2ccccc2c1)NC(=O)[C@H](CCC(=O)O)NC(=O)c1ccccn1)C(=O)NC1CC1c1ccccc1 (stereo partly drawn)
pIC50 (APC; ligand displacement, FP): 4.52

O=C(Nc1ccc(-c2ccnc3ccccc23)cc1)C1CCN(S(=O)(=O)c2ccccc2Cl)CC1
pIC50 (Ephx2; enzyme activity, inhibitor, fluorescence): 7.54

Cc1ncc(CN2CCc3ccccc3C2)c2cc(C(=O)c3ccc4c(c3)OCCO4)oc12
pIC50 (EGFR; enzyme activity, inhibitor, ADP detection): 7.89

COc1cc(C(=O)N[C@@H](CCC(=O)O)C(=O)N[C@@H](Cc2ccc3ccccc3c2)C(=O)N[C@@H](CC(C)C)C(=O)NC2CC2c2ccccc2)ccn1 (stereo partly drawn)
pIC50 (APC; ligand displacement, FP): 4.41

Cc1ncc(CN2CCN(Cc3ccccn3)CC2)c2cc(C(=O)c3ccc4c(c3)OCCO4)oc12
pIC50 (EGFR; enzyme activity, inhibitor, ADP detection): 7.39

O=C(Nc1ccc(-c2ccc3cccnc3c2)cc1)C1CCN(S(=O)(=O)c2ccccc2Cl)CC1
pIC50 (Ephx2; enzyme activity, inhibitor, fluorescence): 7.42
